According to ChEMBL document CHEMBL1124180, “Asymmetric synthesis and properties of the enantiomers of the antibacterial agent 7-(3-aminopyrrolidin-1-yl)-1-(2,4-difluorophenyl)-1,4-dihydro-6- fluoro-4-oxo-1,8-naphthyridine-3-carboxylic acid hydrochloride” (J Med Chem, 1988):

How the values were obtained:
[1] = test system: Prevotella melaninogenica; assay: In vitro activity against Bacteroides melaninogenicus (ATCC 25845).; type: functional
Method in brief: (§1)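 MIC determined under anaerobic conditions on Wilkins-Chalgren agar.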

Staphylococcus aureus [2] = assay: In vitro activity against Staphylococcus aureus(ATCC 6538P); type: functional
Method in brief: (§2)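 MIC determined by agar dilution on brain-heart infusion agar under aerobic conditions.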

Prevotella disiens = assay: In vitro activity against Bacteroides disiens (ATCC 29426); type: functional; method in brief: as §1
Clostridium perfringens = assay: In vitro activity against Clostridium perfringens (104AT13124); type: functional
Method in brief: (§3)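 MIC for anaerobic bacteria, measured on Wilkins-Chalgren agar.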

[3] = test system: Bacteroides thetaiotaomicron; assay: In vitro activity against Bacteroides thetaiotaomicron (SFM2975-2); type: functional; method in brief: as §1
Fusobacterium nucleatum = assay: In vitro activity against Fusobacterium nucleatum (ATCC 25586); type: functional; method in brief: as §1
Klebsiella aerogenes = assay: In vitro activity against Enterobacter aerogenes (ATCC 13048).; type: functional; method in brief: as §2
[4] = test system: Staphylococcus epidermidis; assay: In vitro activity against Staphylococcus epidermidis (3519); type: functional; method in brief: as §2
Peptostreptococcus sp. = assay: In vitro activity against Peptostreptococcus sp.(TB-11); type: functional, peptostreptococcus s; method in brief: as §3
Veillonella parvula = assay: In vitro activity against Veillonella parvula (ATCC 10790); type: functional
Method in brief: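 Anaerobic MICs measured by agar dilution on Wilkins-Chalgren agar.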

Mus musculus [5] = assay: In vivo activity against Escherichia coli Juhl(100X LD50), when administered po(each compound tested at 3 doses with 10 animals); type: functional
Method in brief: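 Mice were challenged intraperitoneally with the organism. The compound was given orally as a total dose split into equal portions at 1 and 5 h post-infection. Three doses were used, with 10 animals per dose.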

[6] = Solubility in aqueous media urine, pH 6.3; type: physicochemical; conditions: read-out: S
Acinetobacter sp. = assay: In vitro activity against Acinetobacter sp.(CMX 669).; type: functional; method in brief: as §2
[7] = Solubility in aqueous media 0.15 N phosphate, pH 5.6; type: physicochemical; conditions: read-out: S
[8] = test system: Bacteroides thetaiotaomicron; assay: In vitro activity against Bacteroides thetaiotaomicron (ATCC 29742); type: functional; method in brief: as §1
Bacteroides fragilis [9] = assay: In vitro activity against Bacteroides fragilis (784); type: functional; method in brief: as §1
[10] = Solubility in aqueous media urine, pH 5.7; type: physicochemical; conditions: read-out: S
Bacteroides fragilis [11] = assay: In vitro activity against Bacteroides fragilis (SFM2929-1); type: functional; method in brief: as §1
Streptococcus agalactiae = assay: In vitro activity against Streptococcus agalactiae (CMX 508).; type: functional; method in brief: as §2
Mus musculus [12] = assay: In vivo activity against Escherichia coli Juhl(100X LD50), when administered sc(each compound tested at 3 doses with 10 animals); type: functional
Method in brief: (§4)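 Mice were challenged intraperitoneally with the organism. The compound was given subcutaneously as a total dose split into equal portions at 1 and 5 h post-infection. Three doses were used, with 10 animals per dose.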

Escherichia coli = assay: In vitro activity against Escherichia coli (DC-2); type: functional
Method in brief: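 MIC for aerobic bacteria, measured on brain-heart infusion agar.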

[13] = Solubility in aqueous media urine, pH 7.0; type: physicochemical; conditions: read-out: S
Micrococcus luteus [14] = assay: In vitro activity against Micrococcus luteus (ATCC 9341); type: functional; method in brief: as §2
[15] = Solubility in aqueous media 0.15Nacetate, pH 6.1; type: physicochemical; conditions: 0.15 N acetate, read-out: S
[16] = test system: Bacteroides thetaiotaomicron; assay: In vitro activity against Bacteroides thetaiotaomicron (ATCC 29741); type: functional; method in brief: as §1
[17] = Solubility in aqueous media urine, pH 5.1; type: physicochemical; conditions: read-out: S
Micrococcus luteus [18] = assay: In vitro activity against Micrococcus luteus (ATCC 4698); type: functional; method in brief: as §2
Prevotella bivia = assay: In vitro activity against Bacteroides bivius(B 6140); type: functional; method in brief: as §1
Streptococcus equinus = assay: In vitro activity against Streptococcus bovis (A5169).; type: functional; method in brief: as §2
Staphylococcus aureus [19] = assay: In vitro activity against Staphylococcus aureus(CMX 503A); type: functional; method in brief: as §2
Clostridioides difficile = assay: In vitro activity against Clostridium difficile (ATCC 17857); type: functional
Fusobacterium = assay: In vitro activity against Fusobacterium sp.(GS-10); type: functional; method in brief: as §1
Mus musculus [20] = assay: In vivo activity against Staphylococcus aureus NCTC 10649, administered sc ( each compound tested at 3 doses with 10 animals); type: functional; method in brief: as §4
[21] = Solubility in aqueous media 0.1 N chloride, pH 6.5; type: physicochemical; conditions: read-out: S
Finegoldia magna = assay: In vitro activity against Peptococcus magnus (ATCC 29328); type: functional; method in brief: as §1
[22] = Solubility in aqueous media Ringer''s buffer, pH 7.4; type: physicochemical
Bacteroides fragilis [23] = assay: In vitro activity against Bacteroides fragilis (105AT25285); type: functional; method in brief: as §1
Streptococcus pyogenes = assay: In vitro activity against Streptococcus pyogenes (EES61); type: functional; method in brief: as §2

## Cl.N[C@H]1CCN(c2nc3c(cc2F)c(=O)c(C(=O)O)cn3-c2ccc(F)cc2F)C1
[1]
  MIC: 0.5 µg/mL
Staphylococcus aureus [2]
  MIC: 0.02 µg/mL
Prevotella disiens
  MIC: 1 µg/mL
Clostridium perfringens
  MIC: 0.12 µg/mL
[3]
  MIC: 1 µg/mL
Fusobacterium nucleatum
  MIC: 0.25 µg/mL
Klebsiella aerogenes
  MIC: 0.05 µg/mL
[4]
  MIC: 0.05 µg/mL
Peptostreptococcus sp.
  MIC: 0.25 µg/mL
Veillonella parvula
  MIC: 0.25 µg/mL
Mus musculus [5]
  ED50: 0.8 mg/kg
[6]
  solubility: 20.7 µg/mL
Acinetobacter sp.
  MIC: 0.05 µg/mL
[7]
  solubility: 4.3 µg/mL
[8]
  MIC: 0.5 µg/mL
Bacteroides fragilis [9]
  MIC: 0.25 µg/mL
[10]
  solubility: 27.5 µg/mL
Bacteroides fragilis [11]
  MIC: 0.25 µg/mL
Streptococcus agalactiae
  MIC: 0.2 µg/mL
Mus musculus [12]
  ED50: 0.2 mg/kg
Escherichia coli
  MIC: 0.2 µg/mL
[13]
  solubility: 17.1 µg/mL
Micrococcus luteus [14]
  MIC: 0.78 µg/mL
[15]
  solubility: 4.1 µg/mL
[16]
  MIC: 0.5 µg/mL
[17]
  solubility: 32.4 µg/mL
Micrococcus luteus [18]
  MIC: 0.78 µg/mL
Prevotella bivia
  MIC: 0.5 µg/mL
Streptococcus equinus
  MIC: 0.2 µg/mL
Staphylococcus aureus [19]
  MIC: 0.05 µg/mL
Clostridioides difficile
  MIC: 1 µg/mL
Fusobacterium
  MIC: 0.25 µg/mL
Mus musculus [20]
  ED50: 0.4 mg/kg
[21]
  solubility: 4.5 µg/mL
Finegoldia magna
  MIC: 0.06 µg/mL
[22]
  solubility: 13 µg/mL
Bacteroides fragilis [23]
  MIC: 0.25 µg/mL
Streptococcus pyogenes
  MIC: 0.1 µg/mL
